Assay outcomes (PubChem BioAssay)
The list is not random: actives were taken first. Their share in the collection is about 1.9%.
b-catenin transl: modulators of beta-catenin nuclear translocation | HeLa beta-catenin nuclear translocation, immunofluorescence imaging | actives 0.3% (n = 190,000) | nuclear translocation activity, % at 5 µM | AID 1665;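 active = nuclear translocation activity above 50% at 5 µM, with a well cell count of 50 or more; inconclusive = wells under 50 cells across six images, flagged as toxic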;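 also: per-cell ratio of nuclear to cytoplasmic median beta-catenin stain intensity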
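Test system: HeLa cells, endogenous beta-catenin; Compound: single 5 µM dose plus 0.02–20 µM confirmation series; Times: compound exposure 24 h at 37°C; Signal: fluorescence imaging of beta-catenin antibody stain plus DAPI; Read-out: % activation, nuclear-to-cytoplasmic median beta-catenin signal ratio per cell.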
ROMK mod: modulates human ROMK potassium channel activity. P48048. Tet-inducible ROMK, thallium flux fluorescence; actives lie on both sides. B-score at 10 µM. actives 2% (n = 130,000);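 active = signal ratio slope over the read window, or its plate-corrected B-score, at least 3 SD from the plate mean, either direction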;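 also: B-score of the F/F0 ratio slope over 7 to 12 s after thallium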
Target sequence (P48048 whole entry, looked up): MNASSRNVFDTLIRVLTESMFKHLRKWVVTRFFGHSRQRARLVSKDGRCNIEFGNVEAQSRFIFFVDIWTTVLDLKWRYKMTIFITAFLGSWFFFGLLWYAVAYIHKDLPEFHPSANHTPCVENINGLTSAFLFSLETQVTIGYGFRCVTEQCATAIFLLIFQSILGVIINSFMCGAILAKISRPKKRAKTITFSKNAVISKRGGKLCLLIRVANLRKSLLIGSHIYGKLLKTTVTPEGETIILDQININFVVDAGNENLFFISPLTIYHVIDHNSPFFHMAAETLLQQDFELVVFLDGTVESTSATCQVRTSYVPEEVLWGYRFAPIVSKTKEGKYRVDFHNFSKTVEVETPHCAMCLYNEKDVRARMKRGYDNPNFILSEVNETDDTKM
MT stabilizer: microtubule stabilizers in HeLa cells; actives 0.83% (n = 200,000); % tubulin-high responders, % at 10 µM; HeLa tubulin immunostaining HCS, 24 h; share of cells brighter than vehicle mean+2SD;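 active = plate Z-score above 3 for both tubulin-high and condensed-nucleus cell shares, with cell loss under 80%, at 10 µM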;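 also: anti alpha tubulin signal scored within the nucleus-defined area of each cell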
ROMK retest: confirmation of human ROMK potassium channel modulators. shares compounds with ROMK mod. ROMK thallium flux, fluorescence ratio; hits give low values. normalized thallium flux (F/F0 slope) at 10 µM. actives 54% (n = 3,000). AID 1917;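 active = Flux at 10 µM at least 3 SD below or above vehicle control mean in one or both replicates; inconclusive = no clear call, values can overlap the other calls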
Each line names hits and unclear results; the compound was inactive in the other large screens (follow-up assays come after a bar, where shown).

CC(=O)NNC(=S)Nc1cc(S(=O)(=O)N(C)C)ccc1C	none
CCN(CC)C(=O)C12CC3CC(CC(Br)(C3)C1)C2	none
Cc1cccc(N2C(=O)CC(N3CCN(Cc4ccc(Cl)cc4)CC3)C2=O)c1 (configuration not stated)	none | ROMK retest inconclusive
CC1CN(C(=O)c2cc3c(s2)CCC3)CC(C)O1 (configuration not stated)	none (no result: ROMK mod) | ROMK retest inactive
COC(=O)[C@@]1(Cc2ccc(F)cc2)[C@H]2c3cc(C(=O)N(C)C)n(Cc4ccc(OC)c(OC)c4)c3C[C@H]2CN1C(=O)c1ccccc1	ROMK mod -3.53 (no result: b-catenin transl) | ROMK retest 0.057
COc1ccc(NC(=S)NN(C)C(=S)Nc2ccc(OC)cc2)cc1	none (no result: b-catenin transl)
CC(=O)OCC(OC(C)=O)C(OC(C)=O)C(OC(C)=O)C(=O)Nc1ccc(C)cc1 (configuration not stated)	none (no result: ROMK mod) | ROMK retest inactive
COc1ccc(C)cc1-n1nnnc1SCc1cc(=O)n2cc(C)ccc2n1	none (no result: ROMK mod)
Nc1cccc(CN2CCCC2)c1	none
CC(C)c1nnc(SCC(=O)N2CCc3ccccc32)n1N	none
N#C/C(=C\c1cccc([N+](=O)[O-])c1)C(=O)NCC1CCCO1 (configuration not stated)	ROMK mod -11 | ROMK retest 0.042
CCN1CCCC1Cn1cnc2c([nH]c3ccc(OC)cc32)c1=O (configuration not stated)	none (no result: ROMK mod, MT stabilizer)
COc1ccc(NC(=O)C(CC(C)C)NC(=O)C2CCC(C)CC2)c(OC)c1 (configuration not stated)	none (no result: b-catenin transl)
COC(=O)[C@@]1(Cc2ccc(F)cc2)[C@H]2c3cc(C(=O)N(C)C)n(CCc4ccc(OC)c(Br)c4)c3C[C@H]2CN1C(=O)c1ccccc1	ROMK mod -3.85 | ROMK retest 0.0563
CC(C)/C=N\NC(=O)CCCCC(=O)N/N=C/C(C)C	none (no result: ROMK mod) | ROMK retest inactive
O=C(Nc1ccc(Cl)cc1)N1CCCN(Cc2ccc(F)cc2)C1	ROMK mod -2.7 (no result: b-catenin transl) | ROMK retest 0.056
CCOc1ccc(NC2=NC(C(=O)NCc3ccccc3)CC(=O)N2)cc1 (configuration not stated)	none (no result: ROMK mod)
O=c1c(Cc2ccccc2)c(O)c2cccc3c4c(n1c23)CCCC4	ROMK mod 3.79 (no result: MT stabilizer) | ROMK retest inconclusive
COC(=O)/C(C#N)=C/c1c(Oc2cccc(C)c2C)nc2ccccn2c1=O	none (no result: MT stabilizer)
COC(=O)c1c(NC(=O)CSc2nnc(-c3ccco3)n2Cc2ccccc2)sc(C)c1C	ROMK mod -3.06 (no result: b-catenin transl) | ROMK retest 0.0645
CC(=O)c1c(C)nc(-c2cccc([N+](=O)[O-])c2)n1O	ROMK mod -4.7 | ROMK retest 0.063
COc1ccc(/C=N/NC(=O)c2cc(C(C)(C)C)[nH]n2)cc1COc1ccc(F)cc1F	ROMK mod -11.2 | ROMK retest inactive
COC(=O)c1ccc2c(=O)n(CCCCCC(=O)N3CCN(c4ccccc4)CC3)c(=O)[nH]c2c1	none (no result: b-catenin transl, ROMK mod) | ROMK retest inactive
O=C(CCCC(=O)OCC(Cl)=C(Cl)Cl)Nc1ccc(F)cc1	none (no result: ROMK mod)
O=C(c1n[nH]c2ccccc12)N1CCN(c2ccc(F)cc2)CC1	none
CCNc1oc(-c2cccc3ccccc23)nc1C#N	none (no result: ROMK mod)
CC(=O)Nc1sc(N/N=C/c2ccccc2)nc1-c1ccc(C)cc1	none (no result: ROMK mod, MT stabilizer) | ROMK retest inactive
COc1ccc(CN=Cc2c(O)[nH]c3ccccc23)cc1	none
Cc1ccc(O)c(NC(=S)NC(=O)/C=C/c2ccco2)c1	none
COC(=O)c1ccccc1NC(=O)CNc1cc(Cl)ccc1N1CCOCC1	none (no result: ROMK mod)
CC(=O)N(Cc1ccccc1)c1ccccc1C(=O)O	none (no result: ROMK mod, MT stabilizer)
CCN(CC)S(=O)(=O)c1ccc(N2CCOCC2)c(NC(=O)Cc2ccc(Cl)cc2)c1	none (no result: ROMK mod) | ROMK retest inactive
Cc1occc1C(=O)NC1CCCCCC1	ROMK mod 3.1 | ROMK retest inactive
CCOc1ccc(-c2nc(CSCC(=O)N3CCN(c4cccc(OC)c4)CC3)c(C)o2)cc1	none (no result: b-catenin transl, ROMK mod) | ROMK retest 0.067
COc1ccccc1/C=C/C1(C(=O)NC2CCCC2)CC(=O)N1c1ccc(C)cc1 (configuration not stated)	ROMK mod -5 | ROMK retest 0.062
COCCNC(=O)C(c1ccccc1F)N(C(=O)C(=O)NC1CCCC1)C1CCCCC1 (configuration not stated)	none
Cc1cccc(COCC(Cc2ccccc2)N2CCN(C(=O)c3ccc(C(F)(F)F)cc3)CCC2=O)c1 (configuration not stated)	none
Cc1cccc(C(=O)NC(=S)Nc2ccc(Cc3ccncc3)cc2)c1	none
O=C(NCc1ccccc1)N1CCC(n2cnc3cc(F)ccc32)CC1	none (no result: ROMK mod) | ROMK retest 0.069
COc1ccccc1OCC(=O)NC1CCCCCC1	none
Cc1cc(C)c2c(N)c(C(=O)N/N=C/c3ccccc3)sc2n1	none (no result: MT stabilizer)
Oc1c(Cl)cc(Cl)cc1/C=N/c1nc(-c2ccc(Cl)cc2)cs1	none (no result: ROMK mod, MT stabilizer)
O=C(NCC1CCCO1)C(c1ccc(F)cc1)N(Cc1ccc2c(c1)OCO2)C(=O)c1ccc(CN2CCOCC2)o1 (configuration not stated)	none
COC(=O)c1ccccc1NC(=O)C1CCN(C(=O)c2cc(OC)c(OC)c(OC)c2)CC1	none (no result: ROMK mod)
CCOC(=O)C1=C(C)Nc2ncnn2C1/C=C/c1ccccc1 (configuration not stated)	none (no result: ROMK mod)
Cc1ccc(C)c(Nc2ccc(C(=O)NCCc3ccccc3)cn2)c1	ROMK mod 2.7 | ROMK retest inactive
COc1ccc(-c2nc(CN3CCN(c4ncnc5ccccc45)CC3)c(C)o2)c(OC)c1	ROMK mod -2.7 | ROMK retest 0.065
CC1=C(C(=O)OCC2CCCO2)C(c2coc3ccc(C)cc3c2=O)C2=C(CCCC2=O)N1 (configuration not stated)	none
Cc1ccc(C(=O)NC(=O)OCCn2c(C)cnc2[N+](=O)[O-])cc1	none
Cc1ccc(NC(=S)NC2CCCCC2)cc1S(=O)(=O)N(C)C	none
COc1ccccc1NC(=O)N(CCN1CCOCC1)Cc1cc2cc(C)cc(C)c2[nH]c1=O	none
CCN(CC)S(=O)(=O)c1ccc(N2CCOCC2)c(NC(=O)c2cc([N+](=O)[O-])ccc2Cl)c1	none
Cc1ccc2c(c1)c1c3n2CCCN(Cc2ccccc2)C3CCC1 (configuration not stated)	none
O=C1NC(c2ccncc2)Nc2ccccc21 (configuration not stated)	none (no result: ROMK mod)
O=C(NNC(=O)c1cccs1)c1ccc([N+](=O)[O-])cc1	none
COc1cccc(N/C(SC)=C(/C#N)C(=O)NCc2cccs2)c1	none
COc1ccc(-c2cc(C(=O)Nc3cc(C)nn3-c3ccccc3)no2)cc1	none (no result: ROMK mod)
COc1cccc(OC)c1C1=NC(C)(C)CO1	none (no result: ROMK mod, MT stabilizer)
C#CC[N+]1(CC#Cc2ccccc2)CCOCC1	none (no result: ROMK mod)
Cc1ccc(NC(=O)NCC2CCN(Cc3cccc(Cl)c3)CC2)c(Cl)c1	none
CCOC(=O)C/C(N)=N/N(C)c1ncc(C(F)(F)F)cc1Cl	none
C#CCNC(=O)C1=C[C@@H](c2csc3ccccc23)C[C@@H](OCc2ccc(CO)cc2)O1	none (no result: ROMK mod)
CCN(CC)c1ccc(/C=N/NC(=O)c2cnccn2)cc1	ROMK mod 3.7, MT stabilizer 23.1 | ROMK retest 0.103
Cn1c(=S)[nH]c2[nH]c(=O)cnc2c1=O	none (no result: b-catenin transl)
O=c1oc2ccccc2c(Nc2ccccc2O)c1[N+](=O)[O-]	none
Oc1c(C=NCc2ccc(F)cc2)[nH]c2ccc(Br)c(Cl)c12	ROMK mod -5.2 | ROMK retest 0.047
Cc1ccc(OCCOCCN(C)C)c(Cl)c1	none (no result: ROMK mod)
CCCc1ccc(C(=O)NNc2cccc(C)c2)cc1	none (no result: ROMK mod, MT stabilizer)
CCC(C)NC(=O)CSc1nnc(-c2c[nH]c3ccccc23)o1 (configuration not stated)	none
COc1ccc(C2(O)CCN(C(=O)Cc3cccnc3)CC2)cc1	none
COc1ccc(S(=O)(=O)Nc2nc3ccccc3s2)cc1OC	none
C/C(O)=C\c1nc2ccccc2oc1=O	none (no result: b-catenin transl, ROMK mod) | ROMK retest inactive
CC(C)n1c(C(=O)OCC(=O)NCc2ccc3c(c2)OCO3)cc2occc21	none (no result: ROMK mod)
CCOC(=O)N1CCN(c2nc(-c3ccc(F)cc3)cs2)CC1	ROMK mod -2.6 (no result: b-catenin transl) | ROMK retest inconclusive
